Laboratory results reported in ChEMBL document CHEMBL5252513, “Identification of a Benzoisoxazoloazepine Inhibitor (CPI-0610) of the Bromodomain and Extra-Terminal (BET) Family as a Candidate for Human Clinical Trials” (J Med Chem, 2016).
Calls of active or inactive are those of the source. The calls are words filed in the database; no cut-off is given here.

Tests used:
[1] = Tmax in dog at 2.5 mg/kg,po; type: ADME, organism-based, Canis lupus familiaris; conditions: in vivo
[2] = molecular target: T1, Transcription intermediary factor 1-alpha (Homo sapiens, UniProt O15164); test: Displacement of biotinylated JQ1 from TRIM24 bromodomain (unknown origin) incubated for 20 mins by AlphaLISA assay
T1 sequence (O15164 whole entry): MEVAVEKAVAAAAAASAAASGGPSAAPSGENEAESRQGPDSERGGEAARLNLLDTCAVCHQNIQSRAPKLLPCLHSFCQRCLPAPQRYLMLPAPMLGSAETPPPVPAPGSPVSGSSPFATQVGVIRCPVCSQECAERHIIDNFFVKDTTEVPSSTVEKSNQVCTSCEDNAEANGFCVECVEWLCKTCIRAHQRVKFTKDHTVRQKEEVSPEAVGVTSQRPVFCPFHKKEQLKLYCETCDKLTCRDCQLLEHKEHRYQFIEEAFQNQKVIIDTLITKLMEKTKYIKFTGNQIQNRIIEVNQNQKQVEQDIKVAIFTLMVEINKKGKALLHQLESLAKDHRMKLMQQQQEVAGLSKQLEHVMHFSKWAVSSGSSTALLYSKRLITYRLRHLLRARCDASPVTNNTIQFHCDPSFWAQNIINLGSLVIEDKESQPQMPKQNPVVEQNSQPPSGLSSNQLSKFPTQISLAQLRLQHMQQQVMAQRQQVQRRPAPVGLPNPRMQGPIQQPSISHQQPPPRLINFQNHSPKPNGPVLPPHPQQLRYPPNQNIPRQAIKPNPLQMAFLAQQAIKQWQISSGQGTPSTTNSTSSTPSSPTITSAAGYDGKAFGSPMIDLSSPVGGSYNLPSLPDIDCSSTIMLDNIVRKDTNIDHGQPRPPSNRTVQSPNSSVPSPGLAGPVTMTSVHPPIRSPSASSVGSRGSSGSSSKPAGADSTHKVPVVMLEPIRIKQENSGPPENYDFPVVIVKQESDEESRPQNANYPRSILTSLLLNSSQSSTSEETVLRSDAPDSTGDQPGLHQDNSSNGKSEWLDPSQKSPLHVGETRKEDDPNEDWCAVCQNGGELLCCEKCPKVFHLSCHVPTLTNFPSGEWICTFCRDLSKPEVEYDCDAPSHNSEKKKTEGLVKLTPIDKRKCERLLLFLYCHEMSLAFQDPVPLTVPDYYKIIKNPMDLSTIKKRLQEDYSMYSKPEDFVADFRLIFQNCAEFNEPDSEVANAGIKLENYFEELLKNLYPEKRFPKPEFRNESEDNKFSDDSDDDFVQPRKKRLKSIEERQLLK

[3] = molecular target: T1, Transcription intermediary factor 1-alpha; test: Binding affinity to TRIM24 bromodomain (unknown origin) incubated for 60 mins by TR-FRET assay
[4] = molecular target: Histone acetyltransferase KAT2B (Homo sapiens, UniProt Q92831); test: Binding affinity to PCAF bromodomain (unknown origin) incubated for 60 mins by TR-FRET assay
Sequence of Histone acetyltransferase KAT2B (Q92831 whole entry): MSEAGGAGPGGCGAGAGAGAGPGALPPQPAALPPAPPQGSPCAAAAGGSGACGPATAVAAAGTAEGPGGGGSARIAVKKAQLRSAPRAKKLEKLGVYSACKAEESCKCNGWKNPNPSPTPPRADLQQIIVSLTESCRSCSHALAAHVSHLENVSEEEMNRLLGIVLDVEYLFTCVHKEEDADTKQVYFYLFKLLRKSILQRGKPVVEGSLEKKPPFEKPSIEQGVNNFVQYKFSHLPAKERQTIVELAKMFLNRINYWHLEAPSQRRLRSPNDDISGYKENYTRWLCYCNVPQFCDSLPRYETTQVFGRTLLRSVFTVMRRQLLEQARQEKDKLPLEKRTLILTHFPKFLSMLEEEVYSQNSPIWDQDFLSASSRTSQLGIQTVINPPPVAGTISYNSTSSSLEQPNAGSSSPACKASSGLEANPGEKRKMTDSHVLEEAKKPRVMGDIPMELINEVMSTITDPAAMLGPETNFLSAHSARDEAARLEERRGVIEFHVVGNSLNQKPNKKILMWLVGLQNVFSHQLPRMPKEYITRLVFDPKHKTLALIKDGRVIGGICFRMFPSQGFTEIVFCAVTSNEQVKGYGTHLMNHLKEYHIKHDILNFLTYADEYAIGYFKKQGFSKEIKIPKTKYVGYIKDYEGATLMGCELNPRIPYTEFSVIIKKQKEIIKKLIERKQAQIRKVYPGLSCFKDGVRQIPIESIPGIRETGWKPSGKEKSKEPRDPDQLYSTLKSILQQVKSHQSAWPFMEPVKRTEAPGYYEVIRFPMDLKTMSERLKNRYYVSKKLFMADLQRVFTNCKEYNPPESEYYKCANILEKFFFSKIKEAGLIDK

[5] = Protein binding in rat plasma; type: ADME, cell-free; conditions: read-out: PPB (converted)
MV4-11 [6] = test: In vivo inhibition of BRD4 in human MV4-11 cells xenografted in BALB/c mouse assessed as reduction in cellular MYC mRNA expression level in tumor at 15 mg/kg,sc BID and measured at 4 hrs by PCR anlaysis; type: functional, organism-based
Procedure, shortened: (§1)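 Pharmacodynamic study in MV-4-11 AML mouse xenograft. Dosing was 15 mg/kg subcutaneous twice daily. At 4, 8 and 12 h after the second dose, MYC mRNA was measured against vehicle, and compound levels were measured in plasma and tumor. Free plasma concentration was estimated alongside total levels.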

[7] = Toxicity in rat assessed as hypocellularity of bone marrow with associated anemia and thrombocytopenia at 2 to 20 mg/kg,po QD consecutive for 14 days followed by 2 weeks recovery period; type: organism-based; conditions: in vivo, 336 h, dose 2-20 mg/kg, time 14 day
Procedure, shortened: (§2)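 Oral suspension given once daily for 14 consecutive days (rat 2, 6, 20 mg/kg; dog 2, 4, 6 mg/kg) in dose range-finding and GLP repeat-dose studies, GLP arms with an added 2-week recovery period; histopathology and clinical pathology findings recorded.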

[8] = Initial unbound plasma concentration in human patient with progression lymphoma at 300 mg,po QD and measured after 24 hrs; type: ADME; conditions: in vivo
CREB-binding protein = CREB-binding protein (Homo sapiens, UniProt Q92793); test: Binding affinity to CBP bromodomain (unknown origin) incubated for 60 mins by TR-FRET assay
Sequence of CREB-binding protein (Q92793 whole entry): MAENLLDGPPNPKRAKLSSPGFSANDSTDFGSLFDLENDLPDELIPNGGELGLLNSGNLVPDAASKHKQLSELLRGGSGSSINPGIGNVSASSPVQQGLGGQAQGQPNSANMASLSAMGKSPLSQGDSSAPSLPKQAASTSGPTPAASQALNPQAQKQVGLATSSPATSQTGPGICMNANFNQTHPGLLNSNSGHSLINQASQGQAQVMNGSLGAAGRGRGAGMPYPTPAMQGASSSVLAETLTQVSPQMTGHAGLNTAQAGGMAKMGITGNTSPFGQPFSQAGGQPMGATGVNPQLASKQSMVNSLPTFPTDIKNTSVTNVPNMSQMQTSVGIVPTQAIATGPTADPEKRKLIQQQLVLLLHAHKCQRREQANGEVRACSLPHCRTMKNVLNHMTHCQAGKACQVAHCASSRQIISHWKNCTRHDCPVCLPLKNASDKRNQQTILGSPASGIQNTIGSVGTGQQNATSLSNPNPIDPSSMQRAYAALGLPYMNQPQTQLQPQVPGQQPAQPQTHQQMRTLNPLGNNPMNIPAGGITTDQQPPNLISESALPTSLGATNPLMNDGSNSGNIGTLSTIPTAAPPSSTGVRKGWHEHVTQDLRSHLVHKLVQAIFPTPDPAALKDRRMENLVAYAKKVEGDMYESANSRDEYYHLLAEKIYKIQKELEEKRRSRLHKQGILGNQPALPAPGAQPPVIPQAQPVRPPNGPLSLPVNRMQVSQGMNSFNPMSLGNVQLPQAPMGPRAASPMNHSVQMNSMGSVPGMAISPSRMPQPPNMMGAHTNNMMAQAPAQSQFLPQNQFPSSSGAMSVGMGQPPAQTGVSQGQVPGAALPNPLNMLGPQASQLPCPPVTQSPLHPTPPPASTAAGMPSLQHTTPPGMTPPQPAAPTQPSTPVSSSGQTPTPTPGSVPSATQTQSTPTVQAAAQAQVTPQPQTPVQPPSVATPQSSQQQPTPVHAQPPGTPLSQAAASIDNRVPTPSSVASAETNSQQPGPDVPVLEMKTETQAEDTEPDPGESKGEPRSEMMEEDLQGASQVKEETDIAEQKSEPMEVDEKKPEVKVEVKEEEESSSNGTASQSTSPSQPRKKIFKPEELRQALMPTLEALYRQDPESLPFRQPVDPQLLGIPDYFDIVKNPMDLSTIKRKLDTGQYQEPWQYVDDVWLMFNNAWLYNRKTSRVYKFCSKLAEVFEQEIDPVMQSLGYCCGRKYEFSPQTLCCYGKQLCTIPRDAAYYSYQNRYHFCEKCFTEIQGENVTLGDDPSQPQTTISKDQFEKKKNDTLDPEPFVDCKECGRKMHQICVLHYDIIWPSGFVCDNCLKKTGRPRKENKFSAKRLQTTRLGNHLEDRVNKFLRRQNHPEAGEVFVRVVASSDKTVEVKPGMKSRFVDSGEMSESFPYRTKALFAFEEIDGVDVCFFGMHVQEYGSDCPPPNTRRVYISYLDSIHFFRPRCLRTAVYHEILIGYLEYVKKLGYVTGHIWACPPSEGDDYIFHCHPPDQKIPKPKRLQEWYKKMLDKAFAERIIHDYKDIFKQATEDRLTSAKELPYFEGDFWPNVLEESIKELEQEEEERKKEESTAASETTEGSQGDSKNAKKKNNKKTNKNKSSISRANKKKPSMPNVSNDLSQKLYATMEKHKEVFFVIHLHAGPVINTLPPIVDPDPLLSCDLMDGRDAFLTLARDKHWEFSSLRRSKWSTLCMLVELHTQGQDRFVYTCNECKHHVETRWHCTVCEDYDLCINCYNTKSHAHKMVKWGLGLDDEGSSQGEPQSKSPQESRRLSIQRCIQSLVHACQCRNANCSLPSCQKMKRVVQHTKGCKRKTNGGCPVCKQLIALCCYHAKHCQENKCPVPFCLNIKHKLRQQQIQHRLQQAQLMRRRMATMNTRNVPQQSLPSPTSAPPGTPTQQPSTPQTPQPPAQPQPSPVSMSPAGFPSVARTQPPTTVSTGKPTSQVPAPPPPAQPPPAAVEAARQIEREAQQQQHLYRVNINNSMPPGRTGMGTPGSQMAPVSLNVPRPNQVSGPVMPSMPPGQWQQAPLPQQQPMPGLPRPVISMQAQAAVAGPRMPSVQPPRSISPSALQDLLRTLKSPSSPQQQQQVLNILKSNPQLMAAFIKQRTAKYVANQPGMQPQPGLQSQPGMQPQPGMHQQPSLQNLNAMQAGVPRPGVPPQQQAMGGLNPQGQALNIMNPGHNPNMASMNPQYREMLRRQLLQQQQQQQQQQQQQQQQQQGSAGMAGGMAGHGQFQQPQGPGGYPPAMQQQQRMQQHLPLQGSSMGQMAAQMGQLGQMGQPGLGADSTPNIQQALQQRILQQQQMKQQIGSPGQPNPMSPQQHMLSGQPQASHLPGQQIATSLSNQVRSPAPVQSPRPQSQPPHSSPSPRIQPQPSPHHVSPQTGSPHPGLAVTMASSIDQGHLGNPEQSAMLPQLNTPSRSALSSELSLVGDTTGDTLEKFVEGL

MV4-11 [9] = test: In vivo inhibition of BRD4 in human MV4-11 cells xenografted in BALB/c mouse assessed as reduction in cellular MYC mRNA expression level in plasma at 15 mg/kg,sc BID and measured for 8 to 12 hrs by PCR anlaysis; type: functional, organism-based; conditions: time 8-12 hrs; procedure, shortened: as §1
[10] = Intrinsic clearance in rat liver microsomes; type: ADME, Microsome
[11] = Protein binding in human plasma; type: ADME, cell-free; conditions: read-out: PPB (converted)
[12] = Volume of distribution at steady state in rat at 1 mg/kg,iv; type: ADME, organism-based; conditions: in vivo, read-out: Vdss
[13] = Clearance in dog assessed as liver blood flow at 0.5 mg/kg,iv; type: ADME, organism-based, Canis lupus familiaris; conditions: in vivo
MV4-11 [14] = test: Antitumor activity against human MV4-11 cells xenografted in BALB/c mouse assessed as complete tumor growth inhibition at 10 mg/kg,sc BID in presence of doxorubicin at 2 mg/kg,iv BIW for 28 days; type: functional, organism-based; conditions: time 28.0 day
[15] = Toxicity in dog assessed as degeneration of testicular seminiferous epithelium at 2 to 6 mg/kg,po QD consecutive for 14 days followed by 2 weeks recovery period; type: organism-based, Canis lupus familiaris; conditions: in vivo, 336 h, dose 2-6 mg/kg, time 14 day; procedure, shortened: as §2

Cc1noc2c1-c1ccccc1C(c1ccc(Cl)cc1)=N[C@H]2CC(N)=O [PELABRESIB]
Tmax [1]: 1.3 h
IC50 [2]: > 20 µM
IC50 [3]: > 20 µM
IC50 [4]: > 20 µM
fraction unbound [5]: 0.07
inhibition (MV4-11 [6]): Active
Activity [7]: Toxic
C0(unbound) [8]: 11 nM
IC50 (CREB-binding protein): > 20 µM
inhibition (MV4-11 [9]): inactive
predicted hepatic clearance (CLH) [10]: 21 mL/min/kg
fraction unbound [11]: 0.05
Vd [12]: 1.3 L/kg
QH [13]: 6%
Activity (MV4-11 [14]): Active
Activity [15]: Toxic
